From ChEMBL document CHEMBL1177639, “Synthesis and biological evaluation of 5-substituted and 4,5-disubstituted-2-arylamino oxazole TRPV1 antagonists” (Bioorg Med Chem, 2010)

Columns and labels:
[1] = biological target: Transient receptor potential cation channel subfamily V member 1 (Homo sapiens, UniProt Q8NER1); test: Antagonist activity at human recombinant TRPV1 receptor expressed in human 1321 cells assessed as inhibition of capsaicin-induced in intracellular calcium levels by FLIPR assay; assay type: functional, cell-based
[2] = Ratio of drug level in brain to plasma in rat at 10 umol/kg, iv and po; assay type: ADME, organism-based; settings: read-out: BPR
[3] = Terminal phase volume of distribution […] in rat at 10 umol/kg, iv; assay type: ADME, organism-based; settings: in vivo, read-out: Vbeta
Outline: (§1)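 Rat pharmacokinetics after 10 µmol/kg dosing, three animals per group for each of the iv and oral routes. Parameters reported are Vb (iv), CLp, t1/2 (iv), oral Cmax and oral bioavailability.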

[4] = Plasma clearance in rat at 10 umol/kg, iv and po; assay type: ADME, organism-based; outline: as §1
[5] = Half life in rat at 10 umol/kg, iv; assay type: ADME, organism-based; settings: in vivo; outline: as §1
[6] = Cmax in rat at 10 umol/kg, po; assay type: ADME, organism-based; set-up: dose 10 umol/kg, route oral; settings: in vivo; outline: as §1
[7] = Bioavailability in rat at 10 umol/kg, po; assay type: ADME, organism-based; settings: in vivo; outline: as §1
[8] = biological target: T1, Transient receptor potential cation channel subfamily V member 2 (Rattus norvegicus, UniProt Q9WUD2); test: Antagonist activity at rat TRPV2 receptor; assay type: functional
T1 sequence (Q9WUD2 whole entry): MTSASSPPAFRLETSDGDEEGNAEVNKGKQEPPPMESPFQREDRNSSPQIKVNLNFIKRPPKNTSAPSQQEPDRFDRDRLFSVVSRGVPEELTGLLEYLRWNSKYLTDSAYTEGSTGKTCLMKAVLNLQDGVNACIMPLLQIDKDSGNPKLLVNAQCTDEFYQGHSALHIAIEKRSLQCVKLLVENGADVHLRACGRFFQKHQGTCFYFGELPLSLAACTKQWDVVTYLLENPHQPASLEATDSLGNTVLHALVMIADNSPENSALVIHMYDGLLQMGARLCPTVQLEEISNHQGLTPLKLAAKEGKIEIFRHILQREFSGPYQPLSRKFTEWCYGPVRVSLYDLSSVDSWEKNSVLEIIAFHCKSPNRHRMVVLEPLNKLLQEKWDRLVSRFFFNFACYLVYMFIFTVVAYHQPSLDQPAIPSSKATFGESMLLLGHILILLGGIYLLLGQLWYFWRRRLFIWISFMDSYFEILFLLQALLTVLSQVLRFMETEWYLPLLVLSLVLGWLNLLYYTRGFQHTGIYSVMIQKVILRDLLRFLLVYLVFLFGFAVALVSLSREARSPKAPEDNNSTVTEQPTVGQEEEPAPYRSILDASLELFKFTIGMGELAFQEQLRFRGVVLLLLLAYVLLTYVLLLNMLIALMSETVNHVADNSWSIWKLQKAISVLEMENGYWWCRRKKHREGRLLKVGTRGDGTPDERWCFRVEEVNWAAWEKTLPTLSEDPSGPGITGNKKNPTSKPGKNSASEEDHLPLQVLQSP

[9] = biological target: T2, Transient receptor potential cation channel subfamily V member 3 (Homo sapiens, UniProt Q8NET8); test: Antagonist activity at human TRPV3 receptor; assay type: functional
T2 sequence (Q8NET8 whole entry): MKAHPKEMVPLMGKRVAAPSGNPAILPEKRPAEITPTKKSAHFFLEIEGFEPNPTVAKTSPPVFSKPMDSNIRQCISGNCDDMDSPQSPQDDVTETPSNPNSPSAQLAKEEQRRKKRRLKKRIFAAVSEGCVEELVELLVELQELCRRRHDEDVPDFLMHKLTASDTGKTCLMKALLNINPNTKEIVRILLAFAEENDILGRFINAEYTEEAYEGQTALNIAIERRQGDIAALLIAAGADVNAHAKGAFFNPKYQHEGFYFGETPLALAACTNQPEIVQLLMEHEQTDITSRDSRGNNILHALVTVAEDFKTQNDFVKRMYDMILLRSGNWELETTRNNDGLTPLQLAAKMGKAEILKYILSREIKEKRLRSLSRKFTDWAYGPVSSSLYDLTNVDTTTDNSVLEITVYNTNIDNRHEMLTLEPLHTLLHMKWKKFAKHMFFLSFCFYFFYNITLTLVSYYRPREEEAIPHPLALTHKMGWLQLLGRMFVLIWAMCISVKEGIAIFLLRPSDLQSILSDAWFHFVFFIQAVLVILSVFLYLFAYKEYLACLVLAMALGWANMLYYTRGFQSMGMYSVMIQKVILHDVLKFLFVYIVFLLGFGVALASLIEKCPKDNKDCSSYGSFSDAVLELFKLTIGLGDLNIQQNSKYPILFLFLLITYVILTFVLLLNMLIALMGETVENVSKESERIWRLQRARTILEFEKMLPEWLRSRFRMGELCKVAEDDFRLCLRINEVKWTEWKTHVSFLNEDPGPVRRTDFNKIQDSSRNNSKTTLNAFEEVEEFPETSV

[10] = biological target: Transient receptor potential cation channel subfamily V member 4 (Homo sapiens, UniProt Q9HBA0); test: Antagonist activity at human TRPV4 receptor; assay type: functional
[11] = biological target: Transient receptor potential cation channel subfamily M member 8 (Homo sapiens, UniProt Q7Z2W7); test: Antagonist activity at human TRPM8 receptor; assay type: functional
Rattus norvegicus [12] = test: Analgesic activity against carrageenan-induced thermal hyperalgesia in Sprague-Dawley rat assessed as paw withdrawal latency at 10 umol/kg, po by hotbox assay; assay type: functional
Rattus norvegicus [13] = test: Analgesic activity in po dosed rat osteoarthritis model; assay type: functional
[14] = biological target: Voltage-gated inwardly rectifying potassium channel KCNH2 (Homo sapiens, UniProt Q12809); test: Inhibition of human ERG
[15] = Inhibition of human cytochrom P450; assay type: ADME
Salmonella typhimurium = test: Mutagenic activity in Salmonella Typhimurium by Ames test; assay type: toxicity, organism-based; settings: salmonella enterica subsp. enterica serovar typhimurium
Canis familiaris = test: Cardiotoxicity in anesthetized dog assessed as effect on hemodynamics at 57 times Cmax concentration; settings: in vivo

Sequence of Transient receptor potential cation channel subfamily V member 1 (Q8NER1 whole entry): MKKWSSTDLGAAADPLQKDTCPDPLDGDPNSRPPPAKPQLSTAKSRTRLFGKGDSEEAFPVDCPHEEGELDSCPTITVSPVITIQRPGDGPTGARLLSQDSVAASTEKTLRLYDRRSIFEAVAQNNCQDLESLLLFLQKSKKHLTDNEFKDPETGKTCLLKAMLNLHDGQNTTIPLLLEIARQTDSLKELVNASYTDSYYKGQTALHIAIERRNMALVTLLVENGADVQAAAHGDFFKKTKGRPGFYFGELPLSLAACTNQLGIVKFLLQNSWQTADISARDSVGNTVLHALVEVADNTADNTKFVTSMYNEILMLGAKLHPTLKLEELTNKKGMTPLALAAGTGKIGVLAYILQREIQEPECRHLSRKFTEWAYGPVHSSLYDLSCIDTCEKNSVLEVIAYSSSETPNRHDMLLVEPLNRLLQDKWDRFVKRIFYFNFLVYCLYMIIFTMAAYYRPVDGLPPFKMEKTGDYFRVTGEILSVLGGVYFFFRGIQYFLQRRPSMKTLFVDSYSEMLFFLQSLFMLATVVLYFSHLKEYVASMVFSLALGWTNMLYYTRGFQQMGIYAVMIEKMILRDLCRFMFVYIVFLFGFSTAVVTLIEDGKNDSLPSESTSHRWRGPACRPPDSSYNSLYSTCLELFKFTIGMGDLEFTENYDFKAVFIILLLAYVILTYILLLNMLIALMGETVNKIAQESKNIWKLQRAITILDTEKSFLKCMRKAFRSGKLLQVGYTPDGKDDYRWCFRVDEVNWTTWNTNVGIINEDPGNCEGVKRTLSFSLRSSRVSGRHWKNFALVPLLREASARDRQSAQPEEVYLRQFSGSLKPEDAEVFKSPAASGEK
Sequence of Transient receptor potential cation channel subfamily M member 8 (Q7Z2W7 whole entry): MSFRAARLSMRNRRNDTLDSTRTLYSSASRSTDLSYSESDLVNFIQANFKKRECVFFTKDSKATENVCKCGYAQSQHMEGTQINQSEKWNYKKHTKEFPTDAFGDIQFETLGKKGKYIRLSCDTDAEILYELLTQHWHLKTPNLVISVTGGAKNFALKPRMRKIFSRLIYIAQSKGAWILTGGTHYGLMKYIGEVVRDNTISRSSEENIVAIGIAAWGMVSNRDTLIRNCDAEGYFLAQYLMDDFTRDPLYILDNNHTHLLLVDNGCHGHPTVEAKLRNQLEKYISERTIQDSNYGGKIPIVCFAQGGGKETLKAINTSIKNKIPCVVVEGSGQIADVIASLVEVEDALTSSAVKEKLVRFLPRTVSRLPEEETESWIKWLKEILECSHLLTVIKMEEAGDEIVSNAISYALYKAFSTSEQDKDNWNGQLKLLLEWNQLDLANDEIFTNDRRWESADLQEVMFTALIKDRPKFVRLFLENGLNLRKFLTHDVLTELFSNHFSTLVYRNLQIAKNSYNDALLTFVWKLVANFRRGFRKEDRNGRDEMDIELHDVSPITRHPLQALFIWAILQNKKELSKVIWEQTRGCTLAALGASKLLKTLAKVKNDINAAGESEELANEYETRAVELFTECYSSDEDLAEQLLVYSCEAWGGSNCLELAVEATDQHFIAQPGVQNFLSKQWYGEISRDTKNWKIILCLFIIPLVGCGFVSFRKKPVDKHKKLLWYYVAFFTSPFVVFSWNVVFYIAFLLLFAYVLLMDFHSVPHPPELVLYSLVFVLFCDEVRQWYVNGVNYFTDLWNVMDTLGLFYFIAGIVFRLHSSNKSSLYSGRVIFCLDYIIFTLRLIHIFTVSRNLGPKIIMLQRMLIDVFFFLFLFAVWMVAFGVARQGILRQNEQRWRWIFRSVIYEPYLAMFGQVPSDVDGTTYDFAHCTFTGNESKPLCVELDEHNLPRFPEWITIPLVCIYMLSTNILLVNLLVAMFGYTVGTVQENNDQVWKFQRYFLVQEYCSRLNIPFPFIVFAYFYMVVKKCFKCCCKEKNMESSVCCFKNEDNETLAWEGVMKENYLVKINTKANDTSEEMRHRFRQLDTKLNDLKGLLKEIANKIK
Sequence of Transient receptor potential cation channel subfamily V member 4 (Q9HBA0 whole entry): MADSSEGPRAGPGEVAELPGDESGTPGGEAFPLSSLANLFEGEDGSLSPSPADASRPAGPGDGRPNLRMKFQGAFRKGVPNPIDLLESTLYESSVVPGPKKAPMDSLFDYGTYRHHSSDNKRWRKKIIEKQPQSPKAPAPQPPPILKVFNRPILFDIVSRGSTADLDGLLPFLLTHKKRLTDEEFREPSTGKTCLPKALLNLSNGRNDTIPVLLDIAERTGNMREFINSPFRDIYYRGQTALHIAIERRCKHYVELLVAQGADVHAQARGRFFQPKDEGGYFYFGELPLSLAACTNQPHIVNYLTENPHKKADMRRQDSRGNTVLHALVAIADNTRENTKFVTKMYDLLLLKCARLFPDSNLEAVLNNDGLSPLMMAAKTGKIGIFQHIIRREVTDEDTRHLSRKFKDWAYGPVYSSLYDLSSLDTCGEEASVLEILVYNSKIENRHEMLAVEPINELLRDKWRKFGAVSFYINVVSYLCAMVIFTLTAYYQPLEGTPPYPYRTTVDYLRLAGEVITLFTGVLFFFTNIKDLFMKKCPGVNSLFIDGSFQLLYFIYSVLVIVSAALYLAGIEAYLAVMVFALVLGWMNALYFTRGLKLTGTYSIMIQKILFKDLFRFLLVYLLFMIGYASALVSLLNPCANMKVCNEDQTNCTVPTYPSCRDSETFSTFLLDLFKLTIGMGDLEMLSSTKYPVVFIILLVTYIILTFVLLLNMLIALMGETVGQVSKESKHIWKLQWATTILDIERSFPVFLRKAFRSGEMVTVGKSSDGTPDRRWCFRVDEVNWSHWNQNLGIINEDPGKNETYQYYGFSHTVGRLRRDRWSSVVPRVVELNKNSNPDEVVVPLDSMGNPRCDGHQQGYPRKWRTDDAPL
Sequence of Voltage-gated inwardly rectifying potassium channel KCNH2 (Q12809 whole entry): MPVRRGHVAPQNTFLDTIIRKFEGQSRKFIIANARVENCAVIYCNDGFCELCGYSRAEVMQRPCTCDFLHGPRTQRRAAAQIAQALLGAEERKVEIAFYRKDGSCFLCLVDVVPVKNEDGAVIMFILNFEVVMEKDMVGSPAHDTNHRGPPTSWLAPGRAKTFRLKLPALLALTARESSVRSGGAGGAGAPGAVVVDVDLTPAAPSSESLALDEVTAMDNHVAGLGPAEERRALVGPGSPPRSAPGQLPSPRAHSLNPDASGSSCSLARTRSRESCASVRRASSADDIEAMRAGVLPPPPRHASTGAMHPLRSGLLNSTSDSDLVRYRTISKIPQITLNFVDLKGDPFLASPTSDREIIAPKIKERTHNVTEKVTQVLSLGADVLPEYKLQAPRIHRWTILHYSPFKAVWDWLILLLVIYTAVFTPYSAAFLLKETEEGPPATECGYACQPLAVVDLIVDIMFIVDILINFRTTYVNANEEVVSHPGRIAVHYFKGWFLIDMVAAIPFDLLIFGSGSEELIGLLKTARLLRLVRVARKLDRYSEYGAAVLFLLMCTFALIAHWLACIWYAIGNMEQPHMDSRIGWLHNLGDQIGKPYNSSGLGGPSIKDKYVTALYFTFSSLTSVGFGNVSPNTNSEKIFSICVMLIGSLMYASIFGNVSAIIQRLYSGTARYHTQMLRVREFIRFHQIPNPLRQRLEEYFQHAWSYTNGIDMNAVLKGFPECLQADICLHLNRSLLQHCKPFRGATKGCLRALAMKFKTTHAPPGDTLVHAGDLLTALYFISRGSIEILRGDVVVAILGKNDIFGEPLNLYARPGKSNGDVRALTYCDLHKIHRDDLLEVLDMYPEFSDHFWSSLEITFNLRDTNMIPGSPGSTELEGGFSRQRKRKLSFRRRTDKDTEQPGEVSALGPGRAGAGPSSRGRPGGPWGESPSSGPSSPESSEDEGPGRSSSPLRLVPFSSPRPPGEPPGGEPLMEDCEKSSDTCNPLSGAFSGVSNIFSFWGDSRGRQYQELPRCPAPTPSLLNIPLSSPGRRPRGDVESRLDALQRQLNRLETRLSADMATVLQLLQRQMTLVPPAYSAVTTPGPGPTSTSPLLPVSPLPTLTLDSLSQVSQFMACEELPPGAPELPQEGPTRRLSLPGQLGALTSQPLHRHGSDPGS

With `OC1CCc2cccc(Nc3ncc(-c4ccccc4)o3)c2C1` (stereo unspecified) the IC50 [1] was 187 nM.

In the case of `OC1CCc2cccc(Nc3ncc(-c4ccc(N5CCCC5)cc4)o3)c2C1` (stereo unspecified), the IC50 [1] is reported as 101 nM.

`OC1CCc2cccc(Nc3ncc(Cc4ccccc4)o3)c2C1` (stereo unspecified) gave an IC50 [1] of 1820 nM.

`COc1ccc(-c2cnc(Nc3cccc4c3CC(O)CC4)o2)cc1` (stereo unspecified) gave an IC50 [1] of 81 nM.

`Cc1ccc(-c2cnc(Nc3cccc4c3CC(O)CC4)o2)cc1` (stereo unspecified) showed an IC50 [1] of 62 nM.

In the case of `CC(C)(C)c1ccc(-c2cnc(Nc3cccc4c3CC(O)CC4)o2)cc1` (stereo unspecified), the IC50 [1] is reported as 26 nM.

`OC1CCc2cccc(Nc3ncc(-c4ccc(Cl)cc4)o3)c2C1` (stereo unspecified) gave an IC50 [1] of 15 nM.

`OC1CCc2cccc(Nc3nc(-c4ccccc4)co3)c2C1` (stereo unspecified) gave an IC50 [1] of 864 nM.

Work on `Cc1nc(Nc2cccc3c2CC(O)CC3)oc1-c1ccc(C(F)(F)F)cc1` (stereo unspecified) yielded a Kp [2] of 3, a Vd [3] of 10 L/kg and a clearance [4] of 40 mL/min/kg. It also gave a half-life [5] of 2.8 h, a Cmax [6] of 96 ng/mL and a bioavailability [7] of 33%.

`OC1CCc2cccc(Nc3nc(Br)c(-c4ccc(C(F)(F)F)cc4)o3)c2C1` (stereo unspecified) gave an IC50 [1] of 9 nM.

For `Cc1cccc(-c2cnc(Nc3cccc4c3CC(O)CC4)o2)c1` (stereo unspecified), the IC50 [1] was 157 nM.

In the case of `OC1CCc2c(cccc2Nc2ncc(-c3ccc(C(F)(F)F)cc3)o2)C1` (stereo unspecified), the IC50 [1] is reported as 120 nM.

Molecule `COC1CCc2cccc(Nc3ncc(-c4ccc(C(F)(F)F)cc4)o3)c2C1` (stereo unspecified) has an IC50 [1] of 150 nM.

In the case of `CN(c1ncc(-c2ccc(C(F)(F)F)cc2)o1)c1cccc2c1CC(O)CC2` (stereo unspecified), the IC50 [1] is reported as 277 nM.

In the case of `NC1CCc2cccc(Nc3ncc(-c4ccc(C(F)(F)F)cc4)o3)c2C1` (stereo unspecified), the IC50 [1] is reported as 327 nM.

For `Cc1nc(Nc2cccc3c2C[C@H](O)CC3)oc1-c1ccc(C(F)(F)F)cc1`, the Kp [2] was 3, the Vd [3] was 6.8 L/kg and the clearance [4] was 20 mL/min/kg. The half-life [5] was 3.8 h, the Cmax [6] was 130 ng/mL and the bioavailability [7] was 52%. It also gave an IC50 [8] of 37000 nM, an IC50 [9] greater than 100000 nM and an IC50 [10] greater than 100000 nM. The IC50 [11] was 44000 nM, the Activity (Rattus norvegicus [12]) was 52% and the ED50 (Rattus norvegicus [13]) was 14 µmol/kg. For the same molecule, the “inhibition (INH)” value [14] was “Not Active”, the “inhibition (INH)” value [15] was “Not Active” and the Activity (Salmonella typhimurium) was “Non-toxic”. For the same molecule, the Activity (Canis familiaris) was “Non-toxic”.

For `Cc1nc(Nc2cccc3c2C[C@@H](O)CC3)oc1-c1ccc(C(F)(F)F)cc1`, the Kp [2] was 3, the Vd [3] was 12 L/kg and the clearance [4] was 73.3 mL/min/kg. It also gave a half-life [5] of 1.9 h, a Cmax [6] of 20 ng/mL and a bioavailability [7] of 7%.

In the case of `CCc1nc(Nc2cccc3c2CC(O)CC3)oc1-c1ccc(C(F)(F)F)cc1` (stereo unspecified), the IC50 [1] is reported as 2.1 nM and the Kp [2] is reported as 3.7.

With `Cc1ccccc1-c1cnc(Nc2cccc3c2CC(O)CC3)o1` (stereo unspecified) the IC50 [1] was 416 nM.

With `O=C1CCc2cccc(Nc3ncc(-c4ccc(C(F)(F)F)cc4)o3)c2C1` the IC50 [1] was 374 nM.

With `OC1CCc2cccc(Nc3ncc(-c4ccc(C(F)(F)F)cc4)o3)c2C1` (stereo unspecified) the IC50 [1] was 8.3 nM, the Vd [3] was 5.4 L/kg and the clearance [4] was 85 mL/min/kg. For the same molecule, the half-life [5] was 0.7 h, the Cmax [6] was 23 ng/mL and the bioavailability [7] was 5%.

For `CC(C)c1nc(Nc2cccc3c2CC(O)CC3)oc1-c1ccc(C(F)(F)F)cc1` (stereo unspecified), the IC50 [1] was 114 nM.

In the case of `CC1(O)CCc2cccc(Nc3ncc(-c4ccc(C(F)(F)F)cc4)o3)c2C1` (stereo unspecified), the IC50 [1] is reported as 840 nM.

Molecule `FC(F)(F)c1ccc(-c2cnc(Nc3cccc4cnccc34)o2)cc1` has an IC50 [1] of 229 nM.

With `N#Cc1ccc(-c2nc(Nc3cccc4c3CC(O)CC4)oc2-c2ccc(C(F)(F)F)cc2)cc1` (stereo unspecified) the IC50 [1] was 2 nM and the Kp [2] was 0.13.

Molecule `FC(F)(F)c1ccc(-c2cnc(Nc3cccc4[nH]ncc34)o2)cc1` has an IC50 [1] of 101 nM.

With `Oc1ccc2cccc(Nc3ncc(-c4ccc(C(F)(F)F)cc4)o3)c2c1` the IC50 [1] was 5 nM.

Molecule `OC1CCc2cccc(Nc3nc(-c4ccc(F)cc4)c(-c4ccc(C(F)(F)F)cc4)o3)c2C1` (stereo unspecified) has an IC50 [1] of 1.3 nM and a Kp [2] of 0.21.
